An excerpt weighted towards active compounds, which were near 0.92% of everything screened.
FN deposition inh: fibronectin deposition inhibition. AH1F fibroblasts, Alexa488-fibronectin deposition fluorescence, overnight. inhibition, % at 12.6 µM. 350,000 tested, 0.086% active. AID 743247;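 active = mean inhibition across replicates of 30% or more, regardless of how many single replicates reach that level; inconclusive = mean under 30% yet at least half of replicates reach 30%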
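Material: AH1F fibroblast monolayer depositing Alexa488-labelled fibronectin into matrix | Input: 10000 AH1F cells/well | Medium: DMEM plus 2% serum, read in PBS | Reagent: Alexa488-fibronectin, 24 nM final in well | Compound dosing: One dose per compound, pinned | Schedule: 1 h adhesion, overnight exposure | Measured by: Fluorescence at 485 nm excitation, 525 nm emission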
AF4-AF9 inh: MLL-AF4/AF9 protein interaction inhibition. AlphaScreen, biotin-AF4 peptide binding to FLAG-AF9. 350,000 tested, 0.47% active. AID 651704. inhibition, % at 10 µM. P42568;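 active = every replicate reaching a set inhibition limit, whatever the replicate mean, cut at about 25% in these data; inconclusive = mean inhibition reaches that limit but some replicates miss it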
N-glyco inh: N-linked glycosylation inhibition; D54 ERlucT glycosylation luciferase reporter, 24 h; percent of 100 nM tunicamycin response; reporter increase, % at 12.5 µM; 360,000 tested, 0.23% active; AID 588692;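 active = mean luciferase reporter signal, scaled so untreated is 0 and the glycosylation-blocking control 100, at or above a set limit in every replicate; inconclusive = mean reaches the limit but not every replicate does; inactive = mean below the limit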;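 note: luciferase carries N-glycosylation sites so blocking glycosylation raises the light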
RAD52 anneal inh: inhibitors of human RAD52 DNA annealing. recombinant RAD52 DNA annealing, FRET fluorescence. inhibition, % at 18.7 µM. 360,000 tested, 0.46% active. AID 651710;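 active = every replicate showing at least 50% inhibition; inconclusive = mean inhibition at least 50% but not in every replicate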
RAD54 inh: RAD54 (human) branch migration inhibition; 360,000 tested, 0.14% active; inhibition, % at 10.4 µM; Q92698; RAD54 Holliday junction branch migration, FAM/BHQ fluorescence;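 active = mean normalized replicate activity at least 40 and at least half of replicates scoring 40 or more; inconclusive = only one of the two criteria met; inactive = mean below 40 and under half of replicates reaching 40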;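 note: inhibitors cause a drop in the FAM fluorescence signal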
Target sequence (Q92698 whole entry, looked up): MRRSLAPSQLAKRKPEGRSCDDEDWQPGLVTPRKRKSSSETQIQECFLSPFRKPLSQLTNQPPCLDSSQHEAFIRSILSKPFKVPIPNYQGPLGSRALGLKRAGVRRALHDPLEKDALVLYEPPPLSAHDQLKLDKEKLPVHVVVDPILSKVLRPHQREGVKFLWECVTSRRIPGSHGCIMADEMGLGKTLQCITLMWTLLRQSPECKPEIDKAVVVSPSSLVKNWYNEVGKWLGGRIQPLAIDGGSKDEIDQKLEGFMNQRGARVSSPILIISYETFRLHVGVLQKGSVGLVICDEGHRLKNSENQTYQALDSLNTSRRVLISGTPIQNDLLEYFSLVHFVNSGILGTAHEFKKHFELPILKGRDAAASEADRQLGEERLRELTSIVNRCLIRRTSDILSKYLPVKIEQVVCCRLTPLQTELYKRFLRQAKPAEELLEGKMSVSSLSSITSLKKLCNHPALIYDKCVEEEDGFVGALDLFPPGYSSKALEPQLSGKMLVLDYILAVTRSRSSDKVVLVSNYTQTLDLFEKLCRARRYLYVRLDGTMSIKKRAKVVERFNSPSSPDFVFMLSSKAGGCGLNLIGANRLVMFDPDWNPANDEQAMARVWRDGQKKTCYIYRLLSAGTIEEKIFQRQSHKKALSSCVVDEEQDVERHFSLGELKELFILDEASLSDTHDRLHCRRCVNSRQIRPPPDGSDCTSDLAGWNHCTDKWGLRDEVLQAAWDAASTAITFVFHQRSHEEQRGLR
Hits are given with their value; n = inactive; u = inconclusive; x = not tested or not shown; + = active, no number.

SMILES	FN deposition inh	AF4-AF9 inh	N-glyco inh	RAD52 anneal inh	RAD54 inh
CCN(CC)Cc1c(C(=O)N/N=C/c2ccncc2)nnn1-c1nonc1N	n	n	n	n	n
CC(C)CCNC(=O)CCCOc1cc(=O)n(C)c2ccccc12	n	x	30.6	n	n
COc1ccc2c3c([nH]c2c1)[C@H](CO)N(C(=O)CN(C)C)CC31CN(Cc2ccccc2Cl)C1	x	32	x	x	x
O=C(C[C@@H]1CC[C@H](NC(=O)c2cccc(F)c2)[C@@H](CO)O1)NCc1ccccc1	n	n	x	n	n
CN(C)c1ccc(C(c2ccc(N(C)C)cc2)c2ccc([N+](=O)[O-])cc2)cc1	n	27.3	n	n	n
COc1cccc(NC(=O)N2C[C@@H](O)COC[C@@H]3O[C@@H](CC(=O)NCc4ccccc4F)CC[C@H]32)c1	n	x	x	x	n
CCN1CCN(C(c2ccccc2)c2nnnn2Cc2ccccc2)CC1 (centres undefined)	33	x	n	x	n
Cc1ccc2nc(-c3ccc(SCC(=O)Nc4nnc(C)s4)nc3)[nH]c2c1	x	x	102	x	x
CN(C)Cc1cn(CC[C@@H]2CC[C@H](NS(=O)(=O)c3ccccc3)[C@@H](CO)O2)nn1	x	n	x	n	n
NC(=O)NCC#Cc1ccc2c(c1)[C@]1(C(=O)N2)[C@H](c2ccccc2OCCO)N2[C@H](c3ccccc3)[C@H](c3ccccc3)OC(=O)[C@H]2[C@@H]1C(=O)N1CCCCCCC1	x	n	x	n	x
COc1ccc(Nc2nc(N3CCCC3)nc3ccccc23)c(OC)c1	n	x	99.3	x	99.5
C#CC[N+](C)(C)CCCCCCCCCCCC	n	n	144	n	x
Cc1nc2c3cc(F)ccc3n(CCN3CCCCC3)c2s1	n	n	32	n	n
N#C[C@@H]1[C@@H](c2ccccc2-c2cccc(F)c2)[C@H](CO)N1C(=O)C1CCCC1	n	n	x	113.7	x
CO[C@H]1CN(C)C(=O)c2cc(NC(=O)Nc3ccc(Cl)cc3)ccc2OC[C@H](C)NC[C@@H]1C	n	x	x	n	n
O=C(N/N=C/c1cccs1)c1cccc(NC(=O)c2ccc(Cl)cc2)c1	35	n	x	n	x
CC(=O)Nc1ccc2c(c1)C(=O)N(C)[C@@H]1CC[C@@H](CC(=O)NCc3ccc(F)cc3)O[C@H]1CO2	n	n	x	n	n
Cc1ccc(NC(=O)c2c3c(nc4ccccc24)CCC3)cc1	n	n	n	n	n
COc1ccc2c3c(n(C)c2c1)[C@H](CO)N(C(=O)Nc1ccc(F)cc1)CC31CCN(Cc2cccnc2)CC1	x	n	x	x	x
COc1ccc2c3c(n(C)c2c1)[C@@H](CO)N(C(=O)Nc1ccc(F)cc1)CC31CN(Cc2cccnc2)C1	x	27	x	n	x
CC1=CC(=O)[C@@H](O)[C@@H](c2ccccc2Br)N1C	+	n	n	n	n
Cc1ccc(Nc2nc(NCCO)c3ccccc3n2)cc1C	n	n	n	n	n
c1ccc(C2c3[nH]c4ccccc4c3CCN2Cc2cccn2-c2ccccn2)nc1 (centres undefined)	n	u	n	n	n
COc1ccc(CNC(=O)C[C@@H]2C[C@H]3c4cc(NC(=O)CN(C)C)ccc4O[C@H]3[C@@H](CO)O2)cc1	x	n	x	n	n
CN(C)CCCN1C(=O)c2cccc3c(Br)ccc(c23)C1=O	n	n	40.0	n	x
SMILES	FN deposition inh	AF4-AF9 inh	N-glyco inh	RAD52 anneal inh	RAD54 inh
COc1ccc2c3c([nH]c2c1)[C@@H](CO)N(C(C)=O)CC31CN(Cc2ccccc2Cl)C1	n	29	x	n	x
O=C(NCC1CC1)[C@@H]1[C@@H](CO)[C@@H]2Cn3c(ccc(-c4ccccc4)c3=O)[C@H]1N2CC1CC1	x	n	x	n	n
O=C(COc1ccc2c(-c3ccccc3)cc(=O)oc2c1)N[C@@H](Cc1c[nH]c2ccc(O)cc12)C(=O)O	x	n	50	n	n
Cc1[nH]n(-c2ccccc2)c(=O)c1N=Nc1ccc2c(c1)OCCO2	n	n	n	n	x
CN(C)C(=O)[C@@]1(Cc2ccccc2N=[N+]=[N-])N=C(c2ccc(OCCCO)cc2)O[C@H]1c1ccccc1N=[N+]=[N-]	x	n	x	n	n
CC(C)(C)S(=O)(=O)N1C[C@H]2CC/C=C\C/C(c3ccccc3)=C\2[C@@H]1CCO	n	n	38	n	n
CCCC#Cc1cnc2c(c1)C(=O)N([C@H](C)CO)C[C@@H](C)[C@@H](CN(C)C(=O)CN1CCOCC1)O2	n	n	x	n	x
CCCNC(=O)N1CC2(CN(Cc3cccc(OC)c3)C2)c2c([nH]c3cc(OC)ccc23)[C@@H]1CO	x	32	x	n	x
COc1cccc(-c2ccc([C@H]3[C@@H](CO)N4CCCCN(CC5CCOCC5)C[C@@H]34)cc2)c1	x	n	x	56	n
CCCCN(CC)Cc1ccc(CNC(=O)Nc2ccc(Cl)cc2)o1	31	n	n	n	x
N#C[C@H]1[C@@H](c2ccccc2-c2cccc(F)c2)[C@@H](CO)N1C(=O)C1CCCC1	n	n	x	n	x
O=C(NCCc1c[nH]c2ccccc12)/C(=C\c1ccco1)NC(=O)c1ccco1	n	n	n	n	n
C[C@H]1CCCCO[C@H](CN(C)Cc2ccncc2)[C@@H](C)CN([C@@H](C)CO)C(=O)c2cc(NC(=O)c3ccncc3)ccc2O1	n	n	x	n	n
COc1cc(-c2nc(-c3ccccc3)c(-c3cccs3)[nH]2)cc(OC)c1OC	x	x	56.6	x	n
CCN1CCN(Cc2ccc(NC(=O)c3cc(NC(=O)c4ccc5n[nH]nc5c4)cc(OC)c3)cc2C(F)(F)F)CC1	n	n	n	n	n
COc1ccc(C(CCN2CCCC(C)C2)c2c(OC)cc(OC)c3c(-c4ccccc4)cc(=O)oc23)cc1 (centres undefined)	n	27.3	n	n	n
COc1cc(C(=O)NCC(=O)N/N=C/c2cccnc2)cc(OC)c1OC	n	45	n	n	n
CCOC(=O)c1c(C)[nH]c(-c2csc(N)n2)c1C	n	n	27	n	x
C(=C\c1nc(N2CCCC2)c2ccccc2n1)/c1ccccc1	x	x	n	x	x
C[C@@H]1CCCCO[C@@H](CN(C)Cc2ccc3c(c2)OCO3)[C@@H](C)CN([C@@H](C)CO)C(=O)c2cc(NC(=O)c3ccncc3)ccc2O1	n	n	x	n	n
Cn1ncc2c(O/N=C(\N)c3ccc(C(F)(F)F)cc3)ncnc21	n	n	41	n	n
C[C@H]1CCCCO[C@@H](CN(C)C(=O)CCCN(C)C)[C@@H](C)CN([C@@H](C)CO)C(=O)c2cc(NS(=O)(=O)c3ccc(Cl)cc3)ccc2O1	n	n	x	54	n

Source: PubChem BioAssay (Broad Institute)
